≈ marks a conversion by molar mass, not a printed value.
Assays:
[1] = system: Brugia malayi; assay: Antifilarial activity against microfilariae Brugia malayi by motility assay; format: functional, organism-based; conditions: for IC50: Brugia malayi
Method in brief: (§1)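 Brugia malayi (sub-periodic strain), female adult worms or microfilariae, scored by motility following the Murthy and Chatterjee method. Compounds and reference DEC dissolved in DMSO, final DMSO below 0.1% in incubation medium; DMSO-only controls. LC100 is the concentration giving 100% loss of motility (parasite death); IC50 is the concentration giving 50% motility inhibition.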

[2] = system: Brugia malayi; assay: Antifilarial activity against adult Brugia malayi by motility assay; format: functional, organism-based; conditions: for IC50: Brugia malayi; method in brief: as §1
[3] = system: Brugia malayi; assay: Antifilarial activity against Brugia malayi infected in Meriones unguiculatus assessed as sterilized female worm at 200 mg/kg, sc administered 7 to 8 days post-adult worm transplantation for 5 days measured after 42 days; format: functional; conditions: route subcutaneous
Method in brief: (§2)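 Dosing was s.c. once daily × 5 days: 200 mg/kg (n = 4) or 25 mg/kg (n = 6), with vehicle-treated controls (n = 4). Read-outs were peritoneal-cavity microfilaraemia status, worms recovered (mean ± SD, P vs control) and % sterilized female worms.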

[4] = system: Brugia malayi; assay: Growth inhibition of adult Brugia malayi by MTT assay; format: functional
Method in brief: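 Adult female B. malayi worms were exposed in vitro to agents dissolved in DMSO, keeping final DMSO below 0.1%. Controls received DMSO alone. Results are given as mean % inhibition of MTT reduction.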

[5] = system: Brugia malayi; assay: Antifilarial activity against 5 to 7 months old Brugia malayi infected in Mastomys coucha assessed as sterilized female worm at 200 mg/kg, sc administered 7 to 8 days post-adult worm transplantation for 5 days measured on day 91 (reference value: 19.62%); format: functional; conditions: route subcutaneous
Method in brief: (§3)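 Mastomys coucha harbouring B. malayi were dosed at 200 or 50 mg/kg, with vehicle-treated animals as controls. Male, female and total adult worms recovered were counted and given as mean ± SD. Sterilized female worms were reported as count (%).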

[6] = system: Brugia malayi; assay: Antifilarial activity against 5 to 7 months old Brugia malayi infected in Mastomys coucha assessed as reduction in worm burden at 200 mg/kg, sc administered 7 to 8 days post-adult worm transplantation for 5 days measured on day 91 relative to control; format: functional; design: scale not given: the % may be the effect or the level left; conditions: route subcutaneous; method in brief: as §3
[7] = system: Brugia malayi; assay: Antifilarial activity against 5 to 7 months old Brugia malayi infected in Mastomys coucha assessed as sterilized female worm at 50 mg/kg, sc administered 7 to 8 days post-adult worm transplantation for 5 days measured on day 91 (reference value: 19.62%); format: functional; conditions: route subcutaneous; method in brief: as §3
[8] = system: Brugia malayi; assay: Antifilarial activity against 5 to 7 months old Brugia malayi infected in Mastomys coucha assessed as reduction in worm burden at 50 mg/kg, sc administered 7 to 8 days post-adult worm transplantation for 5 days measured on day 91 relative to control; format: functional; design: scale not given: the % may be the effect or the level left; conditions: route subcutaneous; method in brief: as §3
[9] = system: Brugia malayi; assay: Antifilarial activity against Brugia malayi infected in Meriones unguiculatus assessed as sterilized female worm at 25 mg/kg, sc administered 7 to 8 days post-adult worm transplantation for 5 days measured after 42 days; format: functional; conditions: route subcutaneous; method in brief: as §2

Compound | LC100 [1] [µg/mL] | LC100 [2] [µg/mL] | IC50 [1] [µg/mL] | Activity [3] [%] | growth inhibition (GI) [4] [%] | IC50 [2] [µg/mL] | Activity [5] [%] | Activity [6] [%] | Activity [7] [%] | Activity [8] [%] | Activity [9] [%]
CCC(C)c1cc(/C=C/C(=O)c2ccc(OC)cc2)cc2c1OCC1COC2O1 (racemic) | >10 | >10 | – | – | – | – | – | – | – | – | –
Cc1cc(/C=C/C(=O)c2ccccc2)cc2c1OCC1COC2O1 (racemic) | 2.5 | 1.25 | 0.9 (≈ 2.79 µM) | 29 | 15 | 1 (≈ 3.1 µM) | – | – | – | – | –
Cc1cc(/C=C/C(=O)c2ccc(Cl)cc2)cc2c1OCC1COC2O1 (racemic) | 2.5 | 1.25 | 1.1 (≈ 3.08 µM) | 29 | 39 | 0.6 (≈ 1.68 µM) | – | – | – | – | –
Cc1ccc(C(=O)/C=C/c2cc(C)c3c(c2)C2OCC(CO3)O2)cc1 (racemic) | 5 | 1.25 | 1.8 (≈ 5.35 µM) | 45 | 22 | 0.4 (≈ 1.19 µM) | – | – | – | – | –
COc1ccc(C(=O)/C=C/c2cc(C)c3c(c2)C2OCC(CO3)O2)cc1 (racemic) | >10 | 10 | 3.9 (≈ 11.1 µM) | 24 | 22 | 3.5 (≈ 9.93 µM) | 24.6 | 32.89 | – | – | –
CCC(C)c1cc(/C=C/C(=O)c2ccccc2)cc2c1OCC1COC2O1 (racemic) | 5 | 2.5 | 0.9 (≈ 2.47 µM) | 27 | – | 0.9 (≈ 2.47 µM) | – | – | – | – | –
CCC(C)c1cc(/C=C/C(=O)c2ccc(Cl)cc2)cc2c1OCC1COC2O1 (racemic) | 10 | 5 | 3.5 (≈ 8.77 µM) | 63 | – | 1.6 (≈ 4.01 µM) | 17.78 | 38.16 | – | – | –
CCC(C)c1cc(/C=C/C(=O)c2ccc(C)cc2)cc2c1OCC1COC2O1 (racemic) | >10 | 10 | – | – | – | 0.5 (≈ 1.32 µM) | – | – | – | – | –
O=C(/C=C/c1cc2c(c3ccccc13)OCC1COC2O1)c1ccccc1 (racemic) | >10 | >10 | – | – | 34 | – | – | – | – | – | –
O=C(/C=C/c1cc2c(c3ccccc13)OCC1COC2O1)c1ccc(Cl)cc1 (racemic) | >10 | >10 | – | – | 41 | – | – | – | – | – | –
Cc1ccc(C(=O)/C=C/c2cc3c(c4ccccc24)OCC2COC3O2)cc1 (racemic) | >10 | >10 | – | – | 33 | – | – | – | – | – | –
COc1ccc(C(=O)/C=C/c2cc3c(c4ccccc24)OCC2COC3O2)cc1 (racemic) | >10 | >10 | – | – | 35 | – | – | – | – | – | –
CCN(CC)C(=O)N1CCN(C)CC1.O=C(O)CC(O)(CC(=O)O)C(=O)O [DIETHYLCARBAMAZINE CITRATE] | – | – | – | – | – | – | – | – | 20.59 | 20.18 | 11
CCN(CC)C(=O)N1CCN(C)CC1 [DIETHYLCARBAMAZINE] | 500 | 800 | 354 (≈ 1780 µM) | – | 64 | 289 (≈ 1450 µM) | – | – | – | – | –
